Assay results reported in ChEMBL document CHEMBL1137238, “The synthesis and SAR of 2-amino-pyrrolo[2,3-d]pyrimidines: a new class of Aurora-A kinase inhibitors” (Bioorg Med Chem Lett, 2006).

How the values were obtained:
[1] = biological target: T1, Cyclin-dependent kinase 4 (Homo sapiens, UniProt P11802); experiment: Inhibition of retinoblastoma phosphorylation by CDK4; format: functional
Method in brief: (§1)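 Purified CDK4 incubated with compounds and retinoblastoma protein substrate in 100 mM Hepes pH 7.5, 75 mM NaCl, 2 mM DTT, 10 mM MgCl2, 30 μM ATP. Stopped after 35 min. Rb phosphorylation at Ser795 measured colorimetrically with a phospho-specific antibody.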

[2] = biological target: Vascular endothelial growth factor receptor (Homo sapiens, UniProt P17948+P35916+P35968); experiment: Inhibition of VEGFR; format: protein assay
[3] = biological target: BDNF/NT-3 growth factors receptor (Homo sapiens, UniProt Q16620); experiment: Inhibition of TrkB
[4] = biological target: Cyclin-dependent kinase 1 (Homo sapiens, UniProt P06493); experiment: Inhibition of CDK1
[5] = biological target: Cyclin-dependent kinase 7 (Homo sapiens, UniProt P50613); experiment: Inhibition of CDK7
[6] = biological target: Platelet-derived growth factor receptor (Homo sapiens, UniProt P09619+P16234); experiment: Inhibition of PDGFR; format: protein-complex assay
[7] = biological target: Aurora kinase A (Mus musculus) (UniProt P97477); experiment: Inhibition of Aurora-A
[8] = biological target: Insulin receptor (Homo sapiens, UniProt P06213); experiment: Inhibition of IRK
[9] = biological target: Proto-oncogene tyrosine-protein kinase Src (Homo sapiens, UniProt P12931); experiment: Inhibition of c-src
[10] = biological target: T1, Cyclin-dependent kinase 4; experiment: Inhibition of CDK4; method in brief: as §1

T1 sequence (P11802 whole entry): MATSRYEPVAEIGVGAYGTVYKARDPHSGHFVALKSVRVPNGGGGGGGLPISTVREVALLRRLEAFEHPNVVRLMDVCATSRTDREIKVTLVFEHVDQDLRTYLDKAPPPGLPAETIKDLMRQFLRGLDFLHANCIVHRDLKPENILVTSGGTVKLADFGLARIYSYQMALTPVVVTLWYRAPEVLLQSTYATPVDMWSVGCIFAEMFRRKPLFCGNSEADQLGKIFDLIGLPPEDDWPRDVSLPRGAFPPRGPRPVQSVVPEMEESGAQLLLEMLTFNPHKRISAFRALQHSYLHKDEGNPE
Sequence of Aurora kinase A (Mus musculus) (P97477 whole entry, looked up): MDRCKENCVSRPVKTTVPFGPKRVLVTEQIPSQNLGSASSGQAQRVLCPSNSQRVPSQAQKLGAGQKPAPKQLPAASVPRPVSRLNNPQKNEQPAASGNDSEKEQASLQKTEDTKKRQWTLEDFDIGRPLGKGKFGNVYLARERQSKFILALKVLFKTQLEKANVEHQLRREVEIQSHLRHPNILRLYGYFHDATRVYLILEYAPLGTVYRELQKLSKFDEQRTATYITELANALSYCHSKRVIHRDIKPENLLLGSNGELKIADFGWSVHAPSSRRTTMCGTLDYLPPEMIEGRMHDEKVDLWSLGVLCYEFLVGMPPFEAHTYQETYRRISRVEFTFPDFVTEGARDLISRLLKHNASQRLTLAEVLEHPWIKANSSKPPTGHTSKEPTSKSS
Sequence of Cyclin-dependent kinase 1 (P06493 whole entry): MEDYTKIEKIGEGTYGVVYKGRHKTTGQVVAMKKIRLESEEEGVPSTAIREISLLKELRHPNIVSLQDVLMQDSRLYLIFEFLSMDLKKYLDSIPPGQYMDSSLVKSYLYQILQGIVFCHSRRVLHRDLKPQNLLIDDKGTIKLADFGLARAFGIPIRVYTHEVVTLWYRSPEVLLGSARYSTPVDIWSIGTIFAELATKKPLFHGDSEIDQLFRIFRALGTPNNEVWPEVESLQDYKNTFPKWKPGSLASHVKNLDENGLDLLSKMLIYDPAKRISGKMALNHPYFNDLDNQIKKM
Sequence of BDNF/NT-3 growth factors receptor (Q16620 whole entry): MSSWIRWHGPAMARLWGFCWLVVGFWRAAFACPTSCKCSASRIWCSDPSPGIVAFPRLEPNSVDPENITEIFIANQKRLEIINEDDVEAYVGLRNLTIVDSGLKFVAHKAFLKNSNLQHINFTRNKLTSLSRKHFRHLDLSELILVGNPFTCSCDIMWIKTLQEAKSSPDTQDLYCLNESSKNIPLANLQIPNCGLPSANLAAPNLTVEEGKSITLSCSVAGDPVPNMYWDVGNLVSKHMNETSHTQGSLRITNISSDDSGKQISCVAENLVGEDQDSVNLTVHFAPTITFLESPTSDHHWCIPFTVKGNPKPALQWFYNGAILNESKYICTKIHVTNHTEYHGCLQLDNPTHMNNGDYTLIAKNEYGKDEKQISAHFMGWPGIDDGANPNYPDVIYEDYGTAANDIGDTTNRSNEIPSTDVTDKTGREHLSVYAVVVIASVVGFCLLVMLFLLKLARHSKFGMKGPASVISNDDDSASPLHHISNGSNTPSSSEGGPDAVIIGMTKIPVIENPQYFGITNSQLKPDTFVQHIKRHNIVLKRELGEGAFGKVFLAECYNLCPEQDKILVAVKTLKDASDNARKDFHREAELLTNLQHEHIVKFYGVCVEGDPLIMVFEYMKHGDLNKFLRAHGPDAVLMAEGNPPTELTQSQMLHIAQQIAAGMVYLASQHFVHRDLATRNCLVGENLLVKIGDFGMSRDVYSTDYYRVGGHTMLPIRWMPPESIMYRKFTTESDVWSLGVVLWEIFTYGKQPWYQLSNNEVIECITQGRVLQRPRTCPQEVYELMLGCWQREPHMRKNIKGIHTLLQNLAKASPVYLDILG
Sequence of Proto-oncogene tyrosine-protein kinase Src (P12931 2-536 limits assumed): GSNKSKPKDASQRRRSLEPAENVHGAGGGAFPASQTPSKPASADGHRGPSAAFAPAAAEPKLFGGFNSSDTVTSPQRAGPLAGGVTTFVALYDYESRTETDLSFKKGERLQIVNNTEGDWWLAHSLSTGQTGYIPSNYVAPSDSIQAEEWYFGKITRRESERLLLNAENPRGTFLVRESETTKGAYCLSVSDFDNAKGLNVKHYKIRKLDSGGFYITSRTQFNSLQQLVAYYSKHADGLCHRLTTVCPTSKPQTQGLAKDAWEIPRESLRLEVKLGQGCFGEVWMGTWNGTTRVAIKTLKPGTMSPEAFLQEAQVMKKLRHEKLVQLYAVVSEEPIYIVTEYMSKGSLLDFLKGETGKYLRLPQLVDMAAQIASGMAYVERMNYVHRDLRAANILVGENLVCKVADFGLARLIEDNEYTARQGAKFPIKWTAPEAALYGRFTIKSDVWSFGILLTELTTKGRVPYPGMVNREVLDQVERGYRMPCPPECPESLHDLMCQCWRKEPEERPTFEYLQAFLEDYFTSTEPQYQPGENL
Sequence of Cyclin-dependent kinase 7 (P50613 whole entry): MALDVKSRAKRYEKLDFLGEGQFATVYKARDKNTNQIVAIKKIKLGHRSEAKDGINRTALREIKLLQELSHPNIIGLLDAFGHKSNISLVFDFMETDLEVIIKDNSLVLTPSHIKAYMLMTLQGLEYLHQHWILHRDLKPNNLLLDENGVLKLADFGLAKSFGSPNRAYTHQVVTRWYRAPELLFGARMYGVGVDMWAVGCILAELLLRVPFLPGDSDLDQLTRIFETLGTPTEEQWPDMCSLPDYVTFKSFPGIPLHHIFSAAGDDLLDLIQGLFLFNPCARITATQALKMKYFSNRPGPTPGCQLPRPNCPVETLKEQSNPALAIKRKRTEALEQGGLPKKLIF
Sequence of Insulin receptor (P06213 28-758 limits assumed): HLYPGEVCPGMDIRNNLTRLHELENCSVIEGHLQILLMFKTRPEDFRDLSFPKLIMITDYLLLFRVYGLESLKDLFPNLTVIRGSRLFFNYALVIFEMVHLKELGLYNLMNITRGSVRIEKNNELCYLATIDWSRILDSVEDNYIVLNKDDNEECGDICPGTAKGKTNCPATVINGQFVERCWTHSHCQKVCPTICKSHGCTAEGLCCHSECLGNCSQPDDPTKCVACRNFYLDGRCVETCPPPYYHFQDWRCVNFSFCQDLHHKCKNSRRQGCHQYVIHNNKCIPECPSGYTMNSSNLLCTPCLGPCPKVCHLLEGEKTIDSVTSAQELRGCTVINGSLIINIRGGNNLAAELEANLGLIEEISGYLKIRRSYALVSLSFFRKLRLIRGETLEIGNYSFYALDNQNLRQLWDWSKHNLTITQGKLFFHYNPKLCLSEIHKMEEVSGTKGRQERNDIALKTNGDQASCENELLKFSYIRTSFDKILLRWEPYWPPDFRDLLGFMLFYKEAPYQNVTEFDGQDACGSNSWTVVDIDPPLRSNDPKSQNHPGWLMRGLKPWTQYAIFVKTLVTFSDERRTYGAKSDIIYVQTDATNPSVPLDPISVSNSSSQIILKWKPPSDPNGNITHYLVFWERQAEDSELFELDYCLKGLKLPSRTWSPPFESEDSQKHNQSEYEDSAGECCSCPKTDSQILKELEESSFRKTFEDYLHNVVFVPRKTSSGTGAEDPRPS
Sequence of Insulin receptor (P06213 763-1382 limits assumed): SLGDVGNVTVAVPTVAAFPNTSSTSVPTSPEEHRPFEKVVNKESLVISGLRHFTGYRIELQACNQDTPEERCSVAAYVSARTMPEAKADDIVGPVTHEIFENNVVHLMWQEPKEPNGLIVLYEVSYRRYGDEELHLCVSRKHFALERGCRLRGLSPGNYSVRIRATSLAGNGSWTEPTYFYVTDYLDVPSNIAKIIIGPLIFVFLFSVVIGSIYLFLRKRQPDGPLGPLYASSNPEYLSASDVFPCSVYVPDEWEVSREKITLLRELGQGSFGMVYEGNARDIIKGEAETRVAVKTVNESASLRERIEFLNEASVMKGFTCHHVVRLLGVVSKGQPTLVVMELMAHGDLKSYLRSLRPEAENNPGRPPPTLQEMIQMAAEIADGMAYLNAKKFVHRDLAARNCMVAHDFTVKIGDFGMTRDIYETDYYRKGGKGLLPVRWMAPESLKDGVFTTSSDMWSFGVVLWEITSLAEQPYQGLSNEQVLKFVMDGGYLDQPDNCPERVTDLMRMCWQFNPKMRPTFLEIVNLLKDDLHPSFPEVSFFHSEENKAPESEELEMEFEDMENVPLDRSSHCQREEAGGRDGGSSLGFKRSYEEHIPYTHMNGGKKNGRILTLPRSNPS

Row | Compound | IC50 [1] [µM] | further results
1 | CN1CCN(c2ccc(Nc3ncc4ccn(-c5cccnc5)c4n3)cc2)CC1 | 1.4 | –
2 | CN1CCN(c2ccc(Nc3ncc4ccn(C5CCCCC5)c4n3)cc2)CC1 | 0.031 | IC50 [2]: 0.1 µM; IC50 [3]: 0.16 µM; IC50 [4]: 1.6 µM; IC50 [5]: 1.5 µM; IC50 [6]: 0.29 µM; IC50 [7]: 0.047 µM; IC50 [8]: 1 µM; IC50 [9]: 0.71 µM; IC50 [10]: 0.031 µM
3 | CN1CCN(c2ccc(Nc3ncc4ccn(C5CC6CCC5C6)c4n3)cc2)CC1 (centres undefined) | 0.029 | –
4 | COCCN1CCN(c2ccc(Nc3ncc4ccn(C5CCCCC5)c4n3)cc2)CC1 | 0.11 | –
5 | O=C(O)Cc1cccc(Nc2ncc3ccn(C4CCCCC4)c3n2)c1 | 0.35 | –
6 | O=S1(=O)CCN(c2ccc(Nc3ncc4ccn(C5CCCCC5)c4n3)cc2)CC1 | 1 | –
7 | COc1cccc(-n2ccc3cnc(Nc4ccc(N5CCN(C)CC5)cc4)nc32)c1 | 0.34 | –
8 | c1cc(N2CCOCC2)ccc1Nc1ncc2ccn(C3CCCCC3)c2n1 | 0.6 | –
9 | CN1CCN(c2ccc(Nc3ncc4ccn(-c5cccc(S(C)(=O)=O)c5)c4n3)cc2)CC1 | 2 | –
10 | CN1CCN(c2ccc(Nc3ncc4ccn(C5Cc6ccccc6C5)c4n3)cc2)CC1 | 2.1 | –
